From ChEMBL document CHEMBL1133091, “Syntheses and structure-activity relationships of 5,6,7, 8-tetrahydro-5,5,8,8-tetramethyl-2-quinoxaline derivatives with retinoic acid receptor alpha agonistic activity” (J Med Chem, 2000) come the findings set out here.

In assay [1] the target is T1, Retinoic acid receptor beta (Homo sapiens, UniProt P10826).
T1 sequence (P10826 whole entry): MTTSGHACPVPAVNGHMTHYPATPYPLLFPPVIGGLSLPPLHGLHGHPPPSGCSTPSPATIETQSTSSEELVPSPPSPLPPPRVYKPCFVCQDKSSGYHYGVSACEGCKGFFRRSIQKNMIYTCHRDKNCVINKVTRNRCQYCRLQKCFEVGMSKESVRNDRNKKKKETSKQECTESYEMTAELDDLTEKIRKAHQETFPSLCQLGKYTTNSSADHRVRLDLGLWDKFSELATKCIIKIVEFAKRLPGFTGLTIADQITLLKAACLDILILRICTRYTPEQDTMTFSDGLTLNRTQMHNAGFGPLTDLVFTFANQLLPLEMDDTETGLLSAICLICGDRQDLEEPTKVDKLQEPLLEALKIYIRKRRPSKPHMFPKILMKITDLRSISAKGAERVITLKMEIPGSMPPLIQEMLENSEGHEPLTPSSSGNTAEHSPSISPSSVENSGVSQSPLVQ
Put plainly: Binding affinity for Retinoic Acid Receptor beta (RAR beta). The method in brief: (§1)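 Competitive binding to each RAR isoform using [³H]ATRA as radioligand. IC50 for each receptor was divided by the ATRA IC50 on the same receptor to give relative IC50 (mean ± SEM). Values were labelled not detectable when relative IC50 > 1000.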

The target of assay [2] is T2, Retinoic acid receptor gamma (Homo sapiens, UniProt P13631).
T2 sequence (P13631 whole entry): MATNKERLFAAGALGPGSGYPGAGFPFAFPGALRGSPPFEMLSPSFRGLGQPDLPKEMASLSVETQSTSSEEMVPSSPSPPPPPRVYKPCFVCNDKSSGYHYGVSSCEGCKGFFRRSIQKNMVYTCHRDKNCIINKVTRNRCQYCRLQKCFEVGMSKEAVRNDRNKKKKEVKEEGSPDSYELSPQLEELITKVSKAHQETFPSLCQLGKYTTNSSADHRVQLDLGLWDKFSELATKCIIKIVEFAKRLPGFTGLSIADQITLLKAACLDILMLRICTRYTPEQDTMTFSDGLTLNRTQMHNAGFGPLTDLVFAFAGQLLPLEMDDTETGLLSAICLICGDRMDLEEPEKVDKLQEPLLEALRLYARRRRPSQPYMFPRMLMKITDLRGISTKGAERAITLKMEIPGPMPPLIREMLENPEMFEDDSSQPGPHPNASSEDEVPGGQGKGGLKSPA
Put plainly: Binding affinity for Retinoic acid receptor gamma. The method in brief:
as §1

Assay [3] concerns the target T3, Retinoic acid receptor alpha (Homo sapiens) (UniProt P10276).
T3 sequence (whole entry): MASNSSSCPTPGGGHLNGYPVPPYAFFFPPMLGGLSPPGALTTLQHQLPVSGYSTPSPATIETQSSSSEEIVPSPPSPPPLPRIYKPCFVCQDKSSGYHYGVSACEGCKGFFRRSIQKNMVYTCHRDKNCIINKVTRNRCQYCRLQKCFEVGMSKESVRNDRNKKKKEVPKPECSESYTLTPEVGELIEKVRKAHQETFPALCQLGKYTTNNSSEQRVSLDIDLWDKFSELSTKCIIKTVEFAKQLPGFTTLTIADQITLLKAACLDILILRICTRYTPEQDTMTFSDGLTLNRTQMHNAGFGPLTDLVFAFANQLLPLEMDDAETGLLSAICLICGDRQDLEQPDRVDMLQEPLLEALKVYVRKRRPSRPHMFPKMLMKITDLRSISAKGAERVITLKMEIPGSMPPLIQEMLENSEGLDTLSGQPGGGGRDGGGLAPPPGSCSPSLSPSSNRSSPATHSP
Put plainly: Transcriptional activation in COS-1 cells expressing Retinoic Acid Receptor alpha (RAR alpha). The assay is classed as functional, cell-based. The method in brief: (§2)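 Receptor and reporter vectors were lipofected into COS-1 cells. After 4 h the medium was changed to DMEM/10% FBS for 20 h. Cells were reseeded at 3 × 10⁴/well and compounds added 6 h later, in log dilutions from 3.0 × 10^-6 to 1.0 × 10^-10 M in duplicate. Supernatant PLAP activity was read after 48 h. EC30 (30% of maximal response) was normalized to ATRA.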

Assay [4] addresses T3, Retinoic acid receptor alpha (Homo sapiens). The conditions noted are these: HL-60.
Assay [5] addresses T4, Retinoic acid receptor beta (Homo sapiens) (UniProt P10826).
T4 sequence (whole entry): T1 sequence (P10826 whole entry)
Put plainly: Transcriptional activation in COS-1 cells expressing Retinoic Acid Receptor beta (RAR beta). The assay is classed as functional, cell-based. The method in brief: as §2

Assay [6] concerns the target T5, Retinoic acid receptor gamma (Homo sapiens) (UniProt P13631).
T5 sequence (whole entry): T2 sequence (P13631 whole entry)
Put plainly: Transcriptional activation in COS-1 cells expressing Retinoic Acid Receptor gamma (RAR gamma). It is filed as functional, cell-based. The method in brief:
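Receptor and reporter vectors were lipofected into COS-1 cells for 4 h, then cultured 20 h in DMEM/10% FBS. Cells were reseeded at 3 × 10⁴ per well. After 6 h, compound was added in log dilutions from 1.0 × 10^-10 to 3.0 × 10^-6 M in duplicate. Supernatant PLAP activity was read after 48 h. EC30 was normalised to ATRA EC30 (mean ± SEM).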

Assay [7] has as its target T6, Retinoic acid receptor alpha (Homo sapiens, UniProt P10276).
T6 sequence (P10276 whole entry): T3 sequence (whole entry)
Put plainly: (§3) Binding affinity for Retinoic Acid Receptor alpha (RAR alpha). A digest of the protocol: (§4)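 Competitive binding to individual RAR isoforms with [3H]ATRA as radioligand. IC50 for each receptor divided by the ATRA IC50 and reported as relative IC50 (mean ± SEM). nd means relative IC50 > 1000.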

Assay [8] deals with T6, Retinoic acid receptor alpha. Put plainly: Binding affinity for Retinoic Acid Receptor alpha (RAR alpha). A digest of the protocol: as §4
Assay [9] has as its target T4, Retinoic acid receptor beta (Homo sapiens). Put plainly: Transcriptional activation of Retinoic Acid Receptor beta (RAR beta). The assay is classed as functional. The method in brief: as §2
Assay [10] has as its target T3, Retinoic acid receptor alpha (Homo sapiens). Put plainly: Transcriptional activation of Retinoic Acid Receptor alpha (RAR alpha). It is filed as functional. A digest of the protocol:
as §2

The target in assay [11] is T5, Retinoic acid receptor gamma (Homo sapiens). Put plainly: (§5) Transcriptional activation of Retinoic Acid Receptor gamma (RAR gamma). It is filed as functional. A digest of the protocol:
as §2

The target in assay [12] is T6, Retinoic acid receptor alpha. The assay is described as §3. The source holds these as a separate data set.
Assay [13] deals with T3, Retinoic acid receptor alpha (Homo sapiens). The settings on record: COS-1.
Assay [14] deals with T5, Retinoic acid receptor gamma (Homo sapiens). The description is as §5. A digest of the protocol: as §2
The target of assay [15] is T3, Retinoic acid receptor alpha (Homo sapiens). Put plainly: Induction of HL-60 cell differentiation at Retinoic Acid Receptor alpha (RAR alpha). The assay is classed as functional, cell-based. A digest of the protocol: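 HL60 cells (1 × 10⁵ in 1 mL RPMI1640) were exposed to compounds for 5 days, in log dilutions from 1.0 × 10^-5 to 1.0 × 10^-12 M in duplicate. Differentiation was read as cell-surface CD11b expression by FACS. Values are averages of at least two experiments.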

In assay [16] the target is T2, Retinoic acid receptor gamma. Put plainly: Binding affinity for Retinoic Acid Receptor gamma (RAR gamma). The method in brief: as §4

With `CC1(C)CCC(C)(C)c2nc(-c3ccc(-c4ccc(C(=O)O)cc4)[nH]3)cnc21`, the IC50 was 230 nM in [1], 310 nM in [2] and 2.2 nM in assay [7]. The values for the concentration for an effect of 30% (EC30) in assay [3], in [5] and in assay [6] were 0.32 nM, 2.5 nM and 20 nM, respectively. Also, in assay [4], the ED30 came out at 0.11 nM.

In the case of `CC1(C)CCC(C)(C)c2cc(NC(=O)c3ccc(C(=O)O)cc3)ccc21`, the values for the EC30 in assay [5] and in [6] were 48 nM and 150 nM, respectively.

Take `CC1(C)CCC(C)(C)c2nc(C(=O)Nc3ccc(C(=O)O)cc3)cnc21`: the IC50 in assay [8] was found to be 40 nM; in [1], 140 nM. The EC30 in assay [9] turned out to be 0.4 nM; in assay [10], 0.15 nM; in [11] it was 1.6 nM. In assay [4], this compound registered an ED30 of 0.87 nM.

For the compound `CC1(C)CCC(C)(C)c2cc(-c3ccc(-c4ccc(C(=O)O)cc4)[nH]3)ccc21`, the IC50 in assay [1] is 100 nM; in assay [2], 21 nM; in assay [12], 0.45 nM. The ED30 in assay [4] turned out to be 0.54 nM. In addition, the EC30 was determined as 3.9 nM in assay [5], 0.34 nM in [13] and 3.5 nM in assay [6].

For `Cn1c(-c2ccc(C(=O)O)cc2)ccc1-c1cnc2c(n1)C(C)(C)CCC2(C)C`, the EC30 came to 14 nM in assay [9], 120 nM in assay [14] and 38 nM in [10]. In addition, in assay [15], the ED30 was 240 nM.

For `CC1(C)CCC(C)(C)c2nc(-c3cc(-c4ccc(C(=O)O)cc4)co3)cnc21`, the IC50 is 2.5 nM in assay [1], 27 nM in assay [16] and 19 nM in assay [7]. Also, the EC30 worked out at 0.18 nM in assay [9], 0.35 nM in assay [10] and 0.76 nM in assay [11]. In addition, in assay [4], the ED30 is 0.21 nM.

On to `CC1(C)CCC(C)(C)c2cc(C(=O)Nc3ccc(C(=O)O)cc3)ccc21`, for which the EC30 in assay [5] amounted to 12 nM; in assay [6], 33 nM.

For the compound `CC1(C)CCC(C)(C)c2nc(-c3cc(-c4ccc(C(=O)O)cc4)[nH]n3)cnc21`, in assay [1], the half-inhibitory concentration (IC50) was 290 nM. Further, the concentration for an effect of 30% (EC30) in assay [9] is 0.85 nM; in assay [10] it was 1.7 nM; in assay [11] it was 3.9 nM. The compound further returned an ED30 in [4] of 2.1 nM.

Turning to `CC1(C)CCC(C)(C)c2nc(-c3ccc(-c4ccc(C(=O)O)cc4)s3)cnc21`, the values for the half-maximal inhibitory concentration (IC50) in assay [1], in [16] and in [7] were 36 nM, 17 nM and 130 nM, respectively. Further, the EC30 came to 0.73 nM in [9], 15 nM in assay [10] and 2.1 nM in [11]. In [4], this compound displayed an ED30 of 40 nM.

In the case of `CC1(C)CCC(C)(C)c2nc(-c3csc(-c4ccc(C(=O)O)cc4)n3)cnc21`, the figures for the IC50 in assay [1], in assay [16] and in [7] were 21 nM, 3.6 nM and 83 nM, respectively. Moreover, the figures for the EC30 in assay [9], in assay [10] and in assay [11] were 0.39 nM, 5.2 nM and 0.34 nM, respectively. This compound showed an ED30 in [4] of 11 nM.

In the case of `CC1(C)CCC(C)(C)c2nc(-c3ccc(-c4ccc(C(=O)O)cc4)o3)cnc21`, the values for the IC50 in assay [1], in assay [16] and in [7] were 39 nM, 4.6 nM and 32 nM, respectively. Moreover, the EC30 in assay [9] was found to be 0.38 nM; in assay [10], 1.8 nM; in assay [11] it was 1.5 nM. In [4], the ED30 amounted to 2.1 nM.

Consider `CC1(C)CCC(C)(C)c2nc(-c3c[nH]c(-c4ccc(C(=O)O)cc4)n3)cnc21`, for which the EC30 was 40 nM in [9], 39 nM in assay [14] and 80 nM in [10]. In assay [15], this compound yielded an ED30 of 20 nM.

In the case of `CC1(C)CCC(C)(C)c2nc(-c3cc(-c4ccc(C(=O)O)cc4)c[nH]3)cnc21`, the EC30 was 4.5 nM in assay [9], 11 nM in [10] and 1.6 nM in [11]. Besides, in assay [16], the IC50 worked out at 150 nM. This compound also displayed an ED30 in assay [4] of 140 nM.

As to `CC1(C)CCC(C)(C)c2nc(-c3cc(-c4ccc(C(=O)O)cc4)cs3)cnc21`, the IC50 is 4.5 nM in [1], 2 nM in [16] and 2.4 nM in assay [7]. Further, the results for the 30% effect concentration (EC30) in assay [9], in assay [10] and in [11] were 0.5 nM, 0.87 nM and 0.72 nM, respectively. The same compound gave an ED30 in assay [4] of 9.5 nM.
